Source: PubChem BioAssay (several laboratories)
WT yeast gro inh: growth inhibition of WT yeast, mitochondrial fusion screen. mitochondrial fusion phenotypic screen, WT strain. inhibition, % at 10 µM. hit rate 2.1% among 190,000. AID 1362; in the data active means inhibition above about 58%; tested in S. cerevisiae
Yeast growth inh: yeast BB579 growth reduction in restrictive medium. S. cerevisiae BB579 growth, OD615, 48 h. AID 804. hit rate 0.51% among 140,000. inhibition, % at 10 µM;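 active means inhibition above a set limit, 3 SD over the mean compound inhibition, cut at about 44% in these data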
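Test system: Saccharomyces cerevisiae DeaD strain BB579, replicative lifespan model yeast | Buffer or medium: Restrictive CSMM-D medium | Doses: One dose, 10 µM compound with 0.25% DMSO | Incubation: 48 h exposure, 30 °C | Detection: Culture absorbance at 615 nm | Control set: Amphotericin B at 10 µg/mL as positive control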
RAM inhibit: yeast RAM network inhibition. S. cerevisiae dse1pr::URA3 reporter, 5-FOA growth OD615, 2 d; analog-sensitive cbk1-as2 kinase mutant strain. hit rate 1.8% among 190,000. AID 868. inhibition, % at 50 µM;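 active means inhibition above a set limit, 3 SD over mean compound inhibition, cut at about 8.4% in these data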;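 further: inhibition rescues growth on 5-FOA so higher OD means more RAM inhibition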
Yeast life ext: yeast lifespan extension. S. cerevisiae growth with nicotinamide, OD615; deaD strain in restrictive glucose medium. inhibition of the nicotinamide effect, % at 10 µM. hit rate 0.68% among 130,000. AID 775;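 active means inhibition above a set limit, placed 3 SD over the median of all compounds, cut at about 26% in these data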
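System: Modified budding yeast, DeaD strain | Buffer or medium: Restrictive glucose medium | Also added: 1.5 mM nicotinamide | Doses: 10 µM single point, 0.25% DMSO | Schedule: 48 h compound exposure at 30 °C, humidified | Detection: Absorbance at 615 nm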
KCC2 mod: modulates chloride dependent transport by human KCC2. Q9H2X9. KCC2 cells, thallium flux FluoZin-2 fluorescence. B-score of Tl+ flux slope (higher = more flux/activation; lower = inhibition) at 10 µM. hit rate 2.2% among 190,000. AID 1456;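 active means thallium flux slope and its plate-corrected score both differing from the plate sample mean at a set confidence after two filtering rounds, in either direction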;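 further: slope of fluorescence scaled to starting intensity during 10 to 20 s after thallium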
RAM 5-FOA: RAM network inhibition, efflux-deficient strain; shares compounds with RAM inhibit; max inhibition, %; S. cerevisiae efflux-deficient reporter strain, 5-FOA growth OD615, 2 days; 1,200 tested, under 10 active; call rule not given here
Numbers stand for hits; 0 = inactive; - = no result given. This is a sample that favours compounds with a hit; in the whole collection about 5.5% have one here.

SMILES	WT yeast gro inh	Yeast growth inh	RAM inhibit	Yeast life ext	KCC2 mod	others
Cc1nc2sc(C(c3ccccc3)N3CCN(C)CC3)c(O)n2n1 (configuration not stated)	0	-	-	-	0
CCCCCCN1C=C/C(=C\C=C(C#N)C#N)c2ccccc21	0	0	17	0	0	RAM 5-FOA=0
COc1ccc(C2CC(c3cccs3)=NN2c2ccc(C=O)cc2)cc1 (configuration not stated)	0	0	0	0	0
C=CCn1c(-c2cccc(OC)c2OC)n[nH]c1=S	0	-	0	-	0
OC(CNCCc1ccc(C(F)(F)F)cc1)COc1cccc2ccccc12 (configuration not stated)	0	0	0	0	0
COc1ccc(/C=C2\SC(=S)N(CC(=O)OCC(=O)Nc3ccc([N+](=O)[O-])cc3OC)C2=O)cc1	0	-	18	-	0	RAM 5-FOA=0
CC1CC(C)(C)NC(=S)N1CC(=O)NCc1ccc2c(c1)OCO2 (configuration not stated)	0	-	0	-	0
Cc1ccc(S(=O)(=O)N2c3cc(C)ccc3OCC2C(C)(C)C)cc1 (configuration not stated)	69	0	13	0	0	RAM 5-FOA=0
C=CC[n+]1c(/C=C2\C=Cc3cc(C)ccc3N2CC)ccc2ccccc21	0	-	0	-	0
CCOC(=O)c1cc(NC(=O)c2ccccc2)c(=O)oc1-c1ccccc1	0	0	9.5	0	0
Cc1ccc(NC(=O)Nc2nc(-c3ccc(C)s3)cs2)cc1	0	0	0	87	0
CCOCCc1nnc(NC(=O)Cc2c(F)cccc2Cl)s1	0	-	0	-	0
Cc1cccc(OCC(=O)N/N=C\c2cn(C)c3ccccc23)c1	0	-	0	-	0
CCCCn1c(O)c(/C=C/C=C/C=Nc2ccccc2)sc1=S	0	-	13.2	-	0	RAM 5-FOA=0
CCN(CC)S(=O)(=O)c1cc(C(=O)OCC(=O)Nc2cccc(Br)c2)ccc1F	0	0	14.7	0	0	RAM 5-FOA=0
CC1(C)CC(=O)C2=C(C1)N(c1cccc(Cl)c1)C(=O)NC2(C(F)(F)F)C(F)(F)F	0	0	0	0	0
COc1ccc(-c2csc(/C(C#N)=C\c3cccc([N+](=O)[O-])c3)n2)cc1	0	0	0	0	0
COc1ccc(S(=O)(=O)NCCSCc2cccc(C)c2)cc1Br	65	0	12	0	0	RAM 5-FOA=0
COc1cc(NC(=O)CSCc2cnn(-c3ccccc3)c2-n2cccc2)cc(OC)c1	0	0	20	0	-	RAM 5-FOA=0
Brc1ccc(-c2nnc(-c3ccccc3)c(N3CCSCC3)n2)cc1	63	0	0	0	-
N#Cc1c(SC(C(=O)O)c2ccccc2)nc2c(c1-c1cccs1)CCCC2 (configuration not stated)	-	-	-	-	0
O=C(Nc1nc2c(cc3c4c(cccc42)CC3)s1)c1ccccc1Cl	0	0	0	0	0
CON/C=C(\C=Nc1ccc(Cl)cc1Cl)c1ncc(C(F)(F)F)cc1Cl	0	0	12.6	0	-	RAM 5-FOA=0
Cn1c(=O)n(Cc2ccco2)c(=N)c2c3c(sc21)CCC3	0	0	0	0	0
Cc1ccc(-n2nnc3c(=O)n(CC(=O)N4CCCC4)cnc32)cc1	0	0	0	0	-
SMILES	WT yeast gro inh	Yeast growth inh	RAM inhibit	Yeast life ext	KCC2 mod	others
CCOC(=O)Cc1csc(NC(=O)NC2(C(F)(F)F)Oc3ccccc3O2)n1	0	0	14	0	-	RAM 5-FOA=0
COc1ccc(N(C)S(=O)(=O)c2cccc(C(=O)NCC3CCCCC3)c2)cc1	0	-	12.8	-	0	RAM 5-FOA=0
CC1CCCN(c2ncnc3c2cnn3-c2ccc(Cl)cc2)C1 (configuration not stated)	0	-	-	-	0
Cc1ccc(N(CCC(=O)Nc2nnc(C3CC3)s2)S(=O)(=O)c2ccccc2)cc1	0	0	0	0	0
N#CCc1nc2ccc(S(=O)(=O)N3CCOCC3)cc2s1	-	-	-	-	0
O=C(CSc1ccc(Br)cc1)Nc1ccccc1Oc1ccccc1	0	0	11.5	0	0	RAM 5-FOA=0
Cc1noc(NS(=O)(=O)c2ccc(N/C=C\C(=O)c3ccc(Br)cc3)cc2)c1C	0	-	12	-	0	RAM 5-FOA=0
Cc1ccc2sc(NC(=O)c3ccc(N4C(=O)CCC4=O)cc3)nc2c1C	0	0	17	0	0	RAM 5-FOA=0
COCCN1C(=O)/C(=C/c2ccc(N3CCCC3)cc2C)SC1=S	0	-	16.1	-	-5.4	RAM 5-FOA=0
O=C(Nc1ccc(CN2CCCCC2)cc1)c1sc2ccccc2c1Cl	-	-	-	-	0
COc1cc(/C=N/OCC(=O)NC23CC4CC(CC(C4)C2)C3)ccc1OCc1ccccc1	0	0	12	0	0	RAM 5-FOA=0
